Results from ChEMBL document CHEMBL1122798, “Trypanocidal 1,3-arylene diketone bis(guanylhydrazone)s. Structure-activity relationships among substituted and heterocyclic analogues” (1984).

Tests used:
Type in all cases: functional
[1] = tested on: Mus musculus; assay: Compound was tested for Trypanocidal Activity in mice at 6 mg/kg; 0/5
[2] = tested on: Mus musculus; assay: Compound was tested for Trypanocidal Activity in mice at 100 mg/kg; 3/10
[3] = tested on: Mus musculus; assay: Compound was tested for Trypanocidal Activity in mice at 15 mg/kg; 0/10
[4] = tested on: Mus musculus; assay: Compound was tested for Trypanocidal Activity in mice at 150 mg/kg; 1/5
[5] = tested on: Mus musculus; assay: Compound was tested for Trypanocidal Activity in mice at 10 mg/kg; 0/5
[6] = tested on: Mus musculus; assay: Compound was tested for Trypanocidal Activity in mice at 25 mg/kg; 1/20
[7] = tested on: Mus musculus; assay: Compound was tested for Trypanocidal Activity in mice at 40 mg/kg; 12/25
[8] = tested on: Mus musculus; assay: Compound was tested for Trypanocidal Activity in mice at 60 mg/kg; 9/25
Outline: (§1)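 Female Swiss-Webster mice (20–25 g) were infected ip with 5×10^4 T. brucei EATRO 110 organisms in fresh mouse blood diluted with minimum essential medium. Groups of 5 or 10 received a single ip dose in normal saline (solution or milled suspension, 20 μL/g) 6 h post-infection. Deaths within 72 h were scored as toxic. Survivors aparasitemic at 28 days (tail-blood wet films, phase contrast) counted as cures. ED50 was computed by Bliss/Litchfield–Wilcoxon, excluding toxic dosages.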

[9] = tested on: Mus musculus; assay: Compound was tested for Trypanocidal Activity in mice at 25 mg/kg; 0/5
[10] = tested on: Mus musculus; assay: Compound was tested for Trypanocidal Activity in mice at 40 mg/kg; 0/5
[11] = tested on: Mus musculus; assay: Compound was tested for Trypanocidal Activity in mice at 60 mg/kg; 0/5
[12] = tested on: Mus musculus; assay: Compound was tested for Trypanocidal Activity in mice at 25 mg/kg; 0/15
[13] = species on record: Mus musculus; assay: Effective dose against Trypanosoma brucei infection in mice; outline: as §1
[14] = tested on: Mus musculus; assay: Compound was tested for Trypanocidal Activity in mice at 25 mg/kg; 7/10
[15] = tested on: Mus musculus; assay: Compound was tested for Trypanocidal Activity in mice at 4 mg/kg; 0/5
[16] = tested on: Mus musculus; assay: Compound was tested for Trypanocidal Activity in mice at 15 mg/kg; 16/20
[17] = tested on: Mus musculus; assay: Compound was tested for Trypanocidal Activity in mice at 40 mg/kg; 1/5
[18] = tested on: Mus musculus; assay: Compound was tested for Trypanocidal Activity in mice at 6 mg/kg; 9/20
[19] = tested on: Mus musculus; assay: Compound was tested for Trypanocidal Activity in mice at 10 mg/kg; 14/20
[20] = tested on: Mus musculus; assay: Compound was tested for Trypanocidal Activity in mice at 40 mg/kg; 9/10
[21] = tested on: Mus musculus; assay: Compound was tested for Trypanocidal Activity in mice at 100 mg/kg; 1/5
[22] = tested on: Mus musculus; assay: Compound was tested for Trypanocidal Activity in mice at 15 mg/kg; 10/10
[23] = tested on: Mus musculus; assay: Compound was tested for Trypanocidal Activity in mice at 60 mg/kg; 7/10; outline: as §1
[24] = tested on: Mus musculus; assay: Compound was tested for Trypanocidal Activity in mice at 25 mg/kg; 10/10
[25] = tested on: Mus musculus; assay: Compound was tested for Trypanocidal Activity in mice at 1.5 mg/kg; 0/10
[26] = tested on: Mus musculus; assay: Compound was tested for Trypanocidal Activity in mice at 6 mg/kg; 32/45
[27] = tested on: Mus musculus; assay: Compound was tested for Trypanocidal Activity in mice at 10 mg/kg; 22/30
[28] = tested on: Mus musculus; assay: Compound was tested for Trypanocidal Activity in mice at 2.5 mg/kg; 6/25
[29] = tested on: Mus musculus; assay: Compound was tested for Trypanocidal Activity in mice at 4 mg/kg; 24/45
[30] = tested on: Mus musculus; assay: Compound was tested for Trypanocidal Activity in mice at 60 mg/kg; 2/5
[31] = tested on: Mus musculus; assay: Compound was tested for Trypanocidal Activity in mice at 100 mg/kg; 0/5
[32] = tested on: Mus musculus; assay: Compound was tested for Trypanocidal Activity in mice at 40 mg/kg; 0/10
[33] = tested on: Mus musculus; assay: Tested for Trypanocidal Activity in mice at 10 mg/kg; 17/20; outline: as §1
[34] = tested on: Mus musculus; assay: Compound was tested for Trypanocidal Activity in mice at 1.5 mg/kg; 0/20
[35] = tested on: Mus musculus; assay: Compound was tested for Trypanocidal Activity in mice at 6 mg/kg; 14/30
[36] = tested on: Mus musculus; assay: Compound was tested for Trypanocidal Activity in mice at 2.5 mg/kg; 5/30
[37] = tested on: Mus musculus; assay: Compound was tested for Trypanocidal Activity in mice at 60 mg/kg; toxic deaths; 1/10
[38] = tested on: Mus musculus; assay: Compound was tested for Trypanocidal Activity in mice at 4 mg/kg; 10/30
[39] = tested on: Mus musculus; assay: Compound was tested for Trypanocidal Activity in mice at 40 mg/kg; 10/10
[40] = tested on: Mus musculus; assay: Compound was tested for Trypanocidal Activity in mice at 150 mg/kg; 3/5
[41] = tested on: Mus musculus; assay: Compound was tested for Trypanocidal Activity in mice at 2.5 mg/kg; 9/10
[42] = tested on: Mus musculus; assay: Compound was tested for Trypanocidal Activity in mice at 0.15 mg/kg; 6/20
[43] = tested on: Mus musculus; assay: Compound was tested for Trypanocidal Activity in mice at 10 mg/kg; 5/5
[44] = tested on: Mus musculus; assay: Compound was tested for Trypanocidal Activity in mice at 1.0 mg/kg; 9/10
[45] = tested on: Mus musculus; assay: Compound was tested for Trypanocidal Activity in mice at 60 mg/kg; 5/5
[46] = tested on: Mus musculus; assay: Compound was tested for Trypanocidal Activity in mice at 6 mg/kg; 10/10
[47] = tested on: Mus musculus; assay: Compound was tested for Trypanocidal Activity in mice at 0.06 mg/kg; 0/10
[48] = tested on: Mus musculus; assay: Compound was tested for Trypanocidal Activity in mice at 0.4 mg/kg; 24/45
[49] = tested on: Mus musculus; assay: Compound was tested for Trypanocidal Activity in mice at 100 mg/kg; 5/5
[50] = tested on: Mus musculus; assay: Compound was tested for Trypanocidal Activity in mice at 25 mg/kg; 3/5
[51] = tested on: Mus musculus; assay: Compound was tested for Trypanocidal Activity in mice at 0.1 mg/kg; 1/10
[52] = tested on: Mus musculus; assay: Compound was tested for Trypanocidal Activity in mice at 1.5 mg/kg; 19/20
[53] = tested on: Mus musculus; assay: Compound was tested for Trypanocidal Activity in mice at 15 mg/kg; 3/5
[54] = tested on: Mus musculus; assay: Compound was tested for Trypanocidal Activity in mice at 4 mg/kg; 10/10
[55] = tested on: Mus musculus; assay: Compound was tested for Trypanocidal Activity in mice at 0.6 mg/kg; 23/25
[56] = tested on: Mus musculus; assay: Compound was tested for Trypanocidal Activity in mice at 0.25 mg/kg; 28/40
[57] = tested on: Mus musculus; assay: Compound was tested for Trypanocidal Activity in mice at 40 mg/kg; 5/5

With `C/C(=N\NC(=N)N)c1cc(/C(C)=N/NC(=N)N)cc([N+](=O)[O-])c1.Cl` as the molecule, how does the Cures/total [1] read?
Its Cures/total is 0.

And the Cures/total [2]?
The Cures/total was 3.

What about the Cures/total [3] of the same molecule?
Its Cures/total is 0.

What about the Cures/total [4] of the same molecule?
Its Cures/total is 1.

What about the Cures/total [5] of the same molecule?
The Cures/total was 0.

What about the Cures/total [6] of the same molecule?
Its Cures/total is 1.

What about the Cures/total [7] of the same molecule?
Its Cures/total is 12.

And the Cures/total [8]?
The Cures/total was 9.

`C/C(=N\NC(=N)N)c1cccc(/C(C)=N/NC(=N)N)c1[N+](=O)[O-].Cl` was tested. Which Cures/total [3] did it give?
The Cures/total was 0.

What about the Cures/total [9] of the same molecule?
Its Cures/total is 0.

What about the Cures/total [10] of the same molecule?
The Cures/total was 0.

For `CCCC/C(=N\NC(=N)N)c1cccc(/C(CCCC)=N/NC(=N)N)c1.Cl`, which Cures/total [11] is on record?
The Cures/total was 0.

What about the Cures/total [12] of the same molecule?
Its Cures/total is 0.

What about the Cures/total [10] of the same molecule?
The Cures/total was 0.

`C/C(=N\NC(=N)N)c1cc(O)cc(/C(C)=N/NC(=N)N)c1.Cl` was tested. Which ED50 [13] did it give?
Its ED50 is 7.3 mg/kg.

And the Cures/total [14]?
Its Cures/total is 7.

And the Cures/total [15]?
The Cures/total was 0.

And the Cures/total [16]?
Its Cures/total is 16.

And the Cures/total [17]?
Its Cures/total is 1.

And the Cures/total [11]?
Its Cures/total is 0.

And the Cures/total [18]?
Its Cures/total is 9.

What about the Cures/total [19] of the same molecule?
The Cures/total was 14.

`C/C(=N\NC(=N)N)c1cccc(/C(C)=N/NC(=N)N)c1.Cl` [BIS(GUANYLHYDRAZONE) ;2M HYDROCHLORIDE] was tested. Which Cures/total [20] did it give?
The Cures/total was 9.

And the Cures/total [21]?
Its Cures/total is 1.

What about the ED50 [13] of the same molecule?
Its ED50 is 4.2 mg/kg.

And the “Mice cured (number)” value [22]?
Its value is 10.

And the Cures/total [23]?
Its Cures/total is 7.

What about the Cures/total [24] of the same molecule?
Its Cures/total is 10.

What about the Cures/total [25] of the same molecule?
Its Cures/total is 0.

And the Cures/total [26]?
The Cures/total was 32.

And the Cures/total [27]?
Its Cures/total is 22.

What about the Cures/total [28] of the same molecule?
Its Cures/total is 6.

And the Cures/total [29]?
Its Cures/total is 24.

What does the source list for `C/C(=N\NC(=N)N)c1cc(I)cc(/C(C)=N/NC(=N)N)c1.Cl`?
Cures/total [30]: 2; Cures/total [31]: 0; Cures/total [32]: 0

Which results are given for `CCO.COc1cc(/C(C)=N/NC(=N)N)cc(/C(C)=N/NC(=N)N)c1.Cl`?
Cures/total [33]: 17; Cures/total [34]: 0; Cures/total [35]: 14; ED50 [13]: 5.4 mg/kg; Cures/total [36]: 5; Mice cured (number) [22]: 10; Cures/total [24]: 10; Cures/total [37]: 1; Cures/total [31]: 0; Cures/total [38]: 10; Cures/total [39]: 10

`CC(=O)NCC(=O)O.N=C(N)c1ccc(/N=N/Nc2ccc(C(=N)N)cc2)cc1` [DIMINAZEN ACETURATE] was tested. Which Cures/total [40] did it give?
Its Cures/total is 3.

And the Cures/total [41]?
The Cures/total was 9.

What about the Cures/total [42] of the same molecule?
The Cures/total was 6.

And the Cures/total [43]?
The Cures/total was 5.

What about the Cures/total [44] of the same molecule?
The Cures/total was 9.

And the ED50 [13]?
Its ED50 is 0.24 mg/kg.

What about the Cures/total [45] of the same molecule?
The Cures/total was 5.

What about the Cures/total [46] of the same molecule?
The Cures/total was 10.

And the Cures/total [47]?
The Cures/total was 0.

And the Cures/total [48]?
The Cures/total was 24.

And the Cures/total [49]?
The Cures/total was 5.

And the Cures/total [50]?
Its Cures/total is 3.

What about the Cures/total [51] of the same molecule?
The Cures/total was 1.

What about the Cures/total [52] of the same molecule?
Its Cures/total is 19.

And the Cures/total [53]?
The Cures/total was 3.

And the Cures/total [54]?
Its Cures/total is 10.

What about the Cures/total [55] of the same molecule?
Its Cures/total is 23.

What about the Cures/total [56] of the same molecule?
Its Cures/total is 28.

What about the Cures/total [57] of the same molecule?
Its Cures/total is 5.
